Data reported in ChEMBL document CHEMBL1123760, “Synthesis and oral antifungal activity of novel azolylpropanolones and related compounds” (1987).
Converted amounts (≈) assume the structure as drawn.

What was measured:
Assay type in all cases: functional
Trichophyton benhamiae = assay: In vitro antifungal activity against Trichophyton asteroides; conditions: Trichophyton benhamiae; read-out: MIC
Method in brief: (§1)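 Broth microdilution MIC in Sabouraud's glucose broth; final inocula 1 × 10^5 cells/mL (yeast) or 1 × 10^5 conidia/mL (mold and dermatophyte).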

Mus musculus = assay: Ratio of in vivo number of survivors / total infected; set-up: reference not given here
Aspergillus fumigatus = assay: In vitro antifungal activity against Aspergillus fumigatus; conditions: Aspergillus fumigatus; read-out: MIC; method in brief: as §1
Candida albicans [1] = assay: Minimum effective concentration for inhibition of pseudomycelium formation in Candida albicans; conditions: Candida albicans; read-out: MEC
Method in brief: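 C. albicans KE-2 (clinical isolate) at a final 1 × 10^6 yeast cells/mL in EMEM with 20% calf serum; compounds diluted by the same microtiter system as for MICs. After incubation, wells were Giemsa-stained (5% in phosphate buffer) and read by microscope. MEC is the lowest concentration preventing typical pseudomycelium formation.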

Candida albicans [2] = assay: In vitro antifungal activity against Candida albicans; conditions: Candida albicans; read-out: MIC; method in brief: as §1

Row | SMILES | MIC (Trichophyton benhamiae) [µg/mL] | No. of survivors (Mus musculus) | MIC (Aspergillus fumigatus) [µg/mL] | minimal effective concentration (Candida albicans [1]) [µg/mL] | MIC (Candida albicans [2]) [µg/mL]
1 | O=C(c1ccccc1)C(O)(Cn1ccnc1)c1ccc(Cl)cc1Cl (stereo not given) | 0.1 (≈ 0.277 µM) | 0 | > 100 | 0.63 | > 100
2 | O=C(c1ccc(Cl)cc1)C(O)(Cn1cncn1)c1ccc(Cl)cc1Cl (stereo not given) | 0.1 (≈ 0.252 µM) | 7 | > 100 | 1.25 | > 100
3 | Cc1ccccc1C(=O)C(O)(Cn1cncn1)c1ccccc1C (stereo not given) | 3.1 (≈ 9.65 µM) | 0 | > 100 | 5 | > 100
4 | OC(c1ccc(Cl)cc1Cl)C(O)(Cn1ccnc1)c1ccc(Cl)cc1Cl (stereo not given) | 0.1 (≈ 0.231 µM) | 3 | 100 (≈ 231 µM) | 1.25 | 50 (≈ 116 µM)
5 | O=C(c1ccc(Cl)cc1)C(O)(Cn1cncn1)C1CCCCC1 (stereo not given) | 0.8 (≈ 2.4 µM) | 0 | 50 (≈ 150 µM) | 0.08 | > 100
6 | CCCC(=O)C(O)(Cn1cncn1)c1ccc(Cl)cc1 (stereo not given) | 0.1 (≈ 0.34 µM) | 0 | 12.5 (≈ 42.6 µM) | 0.08 | 100 (≈ 340 µM)
7 | O=C1O[C@H](c2ccc(Cl)cc2Cl)[C@@](Cn2cncn2)(c2ccc(Cl)cc2Cl)O1 | 0.1 (≈ 0.218 µM) | 0 | > 100 | 0.16 | > 100
8 | OC(c1ccc(Cl)cc1Cl)C(O)(Cn1cncn1)c1ccc(Cl)cc1Cl (stereo not given) | 0.1 (≈ 0.231 µM) | 6 | > 100 | 0.08 | 100 (≈ 231 µM)
9 | CC(C)C(=O)C(O)(Cn1ccnc1)c1ccc(Cl)cc1 (stereo not given) | 0.2 (≈ 0.683 µM) | 2 | 25 (≈ 85.4 µM) | 0.08 | > 100
10 | O=C(c1ccc(F)cc1)C(O)(Cn1cncn1)c1ccc(Cl)cc1Cl (stereo not given) | 0.1 (≈ 0.263 µM) | 2 | > 100 | 1.25 | > 100
11 | O=C1O[C@H](c2ccc(F)cc2)[C@@](Cn2cncn2)(c2ccc(Cl)cc2Cl)O1 | 0.1 (≈ 0.245 µM) | 7 | > 100 | 0.63 | 50 (≈ 122 µM)
12 | CCCC(O)(c1ccc(F)cc1)C(O)(Cn1cncn1)c1ccc(Cl)cc1 (stereo not given) | 0.2 (≈ 0.513 µM) | 7 | > 100 | 0.31 | > 100
13 | CCCCC(O)(Cn1cncn1)C(=O)c1ccc(Cl)cc1 (stereo not given) | 0.2 (≈ 0.65 µM) | 2 | 100 (≈ 325 µM) | 0.31 | 100 (≈ 325 µM)
14 | O=C(c1ccccc1)C(O)(Cn1cncn1)c1ccc(Cl)cc1Cl (stereo not given) | 0.1 (≈ 0.276 µM) | 7 | > 100 | 1.25 | > 100
15 | O=C(c1ccc(Cl)cc1Cl)C(O)(Cn1ccnc1)c1ccc(Cl)cc1 (stereo not given) | 0.1 (≈ 0.253 µM) | 0 | 25 (≈ 63.2 µM) | 2.5 | 25 (≈ 63.2 µM)
16 | O=C(c1ccccc1Cl)C(O)(Cn1ccnc1)c1ccccc1Cl (stereo not given) | 0.1 (≈ 0.277 µM) | 2 | > 100 | 2.5 | > 100
17 | CC(C)CC(=O)C(O)(Cn1cncn1)c1ccc(Cl)cc1Cl (stereo not given) | 0.1 (≈ 0.292 µM) | 0 | 100 (≈ 292 µM) | 0.02 | 100 (≈ 292 µM)
18 | CC(C)(C)C(=O)C(O)(Cn1cncn1)c1ccc(Cl)cc1Cl (stereo not given) | 0.1 (≈ 0.292 µM) | 7 | > 100 | 0.04 | > 100
19 | O=C(c1ccc(Cl)cc1)C(O)(Cn1cncn1)C1CCCC1 (stereo not given) | 0.1 (≈ 0.313 µM) | 1 | 50 (≈ 156 µM) | 0.16 | 100 (≈ 313 µM)
20 | O=C(c1ccccc1Cl)C(O)(Cn1cncn1)c1ccc(F)cc1 (stereo not given) | 0.4 (≈ 1.16 µM) | 0 | > 100 | 10 | 100 (≈ 289 µM)
21 | CCCC(=O)C(O)(Cn1cncn1)c1ccc(Cl)cc1Cl (stereo not given) | 0.1 (≈ 0.305 µM) | 4 | 50 (≈ 152 µM) | 0.04 | 50 (≈ 152 µM)
22 | CCCCC(=O)C(O)(Cn1ccnc1)c1ccc(Cl)cc1Cl (stereo not given) | 0.1 (≈ 0.293 µM) | 0 | > 100 | 0.04 | > 100
23 | CCC(=O)C(O)(Cn1cncn1)c1ccc(Cl)cc1Cl (stereo not given) | 0.1 (≈ 0.318 µM) | 2 | 100 (≈ 318 µM) | 0.04 | 100 (≈ 318 µM)
24 | O=C(c1ccc(Cl)cc1Cl)[C@@](O)(Cn1cncn1)c1ccc(Cl)cc1Cl | 0.1 (≈ 0.232 µM) | 1 | > 100 | 1.25 | 50 (≈ 116 µM)

Row | SMILES | MIC (Trichophyton benhamiae) [µg/mL] | No. of survivors (Mus musculus) | MIC (Aspergillus fumigatus) [µg/mL] | minimal effective concentration (Candida albicans [1]) [µg/mL] | MIC (Candida albicans [2]) [µg/mL]
25 | O=C(c1ccc(Cl)cc1Cl)[C@](O)(Cn1cncn1)c1ccc(Cl)cc1Cl | 0.1 (≈ 0.232 µM) | 8 | > 100 | 0.08 | > 100
26 | O=S1O[C@H](c2ccc(Cl)cc2Cl)[C@](Cn2cncn2)(c2ccc(Cl)cc2)O1 (stereo not given in full) | 0.1 (≈ 0.225 µM) | 7 | > 100 | 0.02 | 100 (≈ 225 µM)
27 | CC(C)CC(=O)C(O)(Cn1cncn1)c1ccc(Cl)cc1 (stereo not given) | 0.1 (≈ 0.325 µM) | 0 | 50 (≈ 162 µM) | 0.04 | 100 (≈ 325 µM)
28 | O=C(c1ccccc1Cl)C(O)(Cn1cncn1)c1ccc(Cl)cc1 (stereo not given) | 0.4 (≈ 1.1 µM) | 0 | > 100 | > 20 | > 100
29 | O=C(c1ccc(Cl)cc1)C(O)(Cn1ccnc1)c1ccc(Cl)cc1Cl (stereo not given) | 0.1 (≈ 0.253 µM) | 0 | > 100 | 2.5 | > 100
30 | O=C(C1CCCC1)C(O)(Cn1cncn1)c1ccc(Cl)cc1Cl (stereo not given) | 0.1 (≈ 0.282 µM) | 0 | > 100 | 0.02 | 50 (≈ 141 µM)
31 | CC(C)C(=O)C(O)(Cn1ccnc1)c1ccc(Cl)cc1Cl (stereo not given) | 0.1 (≈ 0.306 µM) | 1 | > 100 | 0.04 | > 100
32 | O=C(c1ccccc1Cl)C(O)(Cn1cncn1)c1ccc(Cl)cc1Cl (stereo not given) | 0.1 (≈ 0.252 µM) | 8 | > 100 | 0.04 | > 100
33 | O=C(c1ccccc1)C(O)(Cn1cncn1)c1ccccc1 (stereo not given) | 12.5 (≈ 42.6 µM) | 0 | > 100 | > 20 | > 100
34 | O=C(c1ccc(Cl)cc1Cl)C(O)(Cn1cncn1)c1ccccc1Cl (stereo not given) | 0.1 (≈ 0.252 µM) | 7 | 100 (≈ 252 µM) | 0.31 | 100 (≈ 252 µM)
35 | OC(c1ccccc1Cl)C(O)(Cn1cncn1)c1ccccc1Cl (stereo not given) | 0.1 (≈ 0.275 µM) | 2 | 6.3 (≈ 17.3 µM) | 0.08 | 100 (≈ 275 µM)
36 | O=C1O[C@H](c2ccccc2Cl)[C@@](Cn2cncn2)(c2ccccc2Cl)O1 | 12.5 (≈ 32 µM) | 0 | > 100 | 0.31 | > 100
37 | CCCC(O)(Cn1cncn1)C(=O)c1ccc(Cl)cc1Cl (stereo not given) | 0.4 (≈ 1.22 µM) | 1 | 50 (≈ 152 µM) | 1.25 | > 100
38 | CCCCC(=O)C(O)(Cn1cncn1)c1ccc(Cl)cc1Cl (stereo not given) | 0.1 (≈ 0.292 µM) | 2 | > 100 | 0.04 | 50 (≈ 146 µM)
39 | O=C1O[C@H](c2ccccc2)[C@@](Cn2cncn2)(c2ccc(Cl)cc2Cl)O1 | 0.16 (≈ 0.41 µM) | 0 | > 100 | 0.16 | 100 (≈ 256 µM)
40 | O=C1O[C@H](c2ccc(Cl)cc2Cl)[C@@](Cn2cncn2)(c2ccc(Cl)cc2)O1 | 0.1 (≈ 0.235 µM) | 8 | > 100 | 0.63 | 50 (≈ 118 µM)
41 | O=S1O[C@H](c2ccc(Cl)cc2Cl)[C@@](Cn2cncn2)(c2ccc(Cl)cc2)O1 (stereo not given in full) | 0.1 (≈ 0.225 µM) | 5 | > 100 | 0.08 | 100 (≈ 225 µM)
42 | Clc1ccc([C@@]2(Cn3cncn3)OC3(CCCCC3)O[C@@H]2c2ccc(Cl)cc2Cl)cc1 | 0.1 (≈ 0.209 µM) | 0 | > 100 | 5 | > 100
43 | Cc1ccc(C(=O)C(O)(Cn2cncn2)c2ccccc2Cl)cc1 (stereo not given) | 0.8 (≈ 2.34 µM) | 1 | > 100 | 2.5 | > 100
44 | CC(=O)C(O)(Cn1cncn1)c1ccc(Cl)cc1Cl (stereo not given) | 0.2 (≈ 0.666 µM) | 2 | 50 (≈ 167 µM) | 0.04 | > 100
45 | O=C(c1ccc(Cl)cc1Cl)C(O)(Cn1ccnc1)c1ccc(Cl)cc1Cl (stereo not given) | 0.1 (≈ 0.232 µM) | 1 | 25 (≈ 58.1 µM) | 5 | 50 (≈ 116 µM)
46 | OC(c1ccccc1Cl)C(O)(Cn1cncn1)c1ccc(F)cc1 (stereo not given) | 0.8 (≈ 2.3 µM) | 0 | > 100 | 10 | > 100
47 | Clc1ccc([C@@]2(Cn3cncn3)OCO[C@@H]2c2ccc(Cl)cc2Cl)cc1 | 0.1 (≈ 0.243 µM) | 0 | > 100 | 0.31 | > 100
